Cneo AK release: Cryptococcus neoformans lysis via adenylate kinase release; C. neoformans lysis, adenylate kinase release luminescence, 4 h; normalised: neutral wells 0, clomiphene wells 100; 360,000 compounds, 0.2% hits; lysis activity, % at 15 µM;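 active = mean lysis activity across replicates of at least 80%, whatever share of replicates individually reach that level; inactive = mean lysis activity below 80%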
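Test system: log-phase Cryptococcus neoformans yeast cells. Input: 5 × 10^6 yeast cells/mL. Medium: fresh YPD growth medium. Doses: single dose. Incubation: static 4 h at 37 °C with compound, 1 h detection. Measured by: luminescent adenylate kinase detection reagent. Read-out: signal increase indicating cell lysis. Benchmarks: Clomiphene.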
Ecoli rRNA inh: inhibitors of bacterial rRNA selective over humanized ribosomes; GFP signal change (wild-type ribosome), % (test concentration not listed); E. coli WT GFP vs humanized-ribosome RFP mutants, fluorescence, 24 h; active compounds read low; DMSO median 0, no signal -100; 350,000 compounds, 1.6% hits;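 active = significant combined selectivity score with lowered wild-type GFP, culture density cut under 30%, mutant RFP and density less affected; inactive = any of these conditions unmet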
PGC1a acetyl inh: modulators of PGC1a acetylation; U2OS PGC1a acetylation, AlphaScreen anti-acetyl-lysine; with virally co-expressed GCN5 acetyltransferase; inhibition, % at 15.6 µM; 350,000 compounds, 0.17% hits; AID 651687;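 active = every replicate shows inhibition of at least 40%; inconclusive = mean inhibition at least 40% but some replicate below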
FGF22 binding: binders of recombinant human FGF22 by thermal shift | Q9HCT0 | SYPRO orange fluorescence; percent of sucrose octasulfate shift, DMSO zero | activity (Tm shift, normalised), % at 9.99 µM | 340,000 compounds, 1.5% hits;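 active = mean Tm shift, scaled 0 neutral to 100 positive control, at about 1.3% or above, every replicate too, limit read from the data; inconclusive = no clear call, values can overlap the other calls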
Target sequence (Q9HCT0 whole entry, looked up): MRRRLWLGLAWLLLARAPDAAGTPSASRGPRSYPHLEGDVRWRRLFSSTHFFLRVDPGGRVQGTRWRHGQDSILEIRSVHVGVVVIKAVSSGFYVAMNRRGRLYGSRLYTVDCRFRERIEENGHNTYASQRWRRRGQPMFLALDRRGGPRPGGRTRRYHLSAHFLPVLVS
ERAP1 HTS inh: inhibitors of human ERAP1 aminopeptidase; Q9NZ08; recombinant ERAP1, Leu-AMC fluorescence, 60 min; inhibition, % at 10.7 µM; 340,000 compounds, 0.15% hits;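 active = mean replicate inhibition of at least 30%, or all replicates individually reaching that 30% level; inactive = mean below 30% and not every replicate reaching it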
Env fusion inh: blocks HIV Env-driven cell-cell fusion. HeLa-JRFL Env/CEM21 cell fusion, luciferase. inhibition, % at 12.3 µM. 360,000 compounds, 1.1% hits;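 active = mean replicate inhibition score of at least 50 and every replicate individually at or above 50; inconclusive = only one of the two criteria met; inactive = mean below 50 and not all replicates reaching 50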
Each line names hits and unclear results; the compound was inactive in the other large screens; [ ] = remark or other dose. Compounds with a hit are over-represented: about 3.5% of the library has one in this group of screens.

COCC(=O)Nc1ccc2c(c1)OC[C@@H](C)N(C)C[C@@H](C)[C@H](OC)CN(C)C2=O	none (no result: Env fusion inh)
Cc1ncoc1C(=O)NC1CCCc2c1cnn2-c1ccc(C(C)(C)C)cc1 (stereo not given)	Env fusion inh 56 (no result: PGC1a acetyl inh)
CSCC[C@H](NC(=O)c1ccc(Br)o1)c1nnc2ccccn12	PGC1a acetyl inh 43
CC(=O)N/N=C(\C)c1ccc2c(c1)OCCO2	FGF22 binding 43 (no result: Cneo AK release)
Fc1ccc(NC(=S)Nc2ccccc2N2CCOCC2)cc1Cl	Ecoli rRNA inh -27 (no result: Cneo AK release)
N#C/C(=C/c1ccc(N2CCCC2)c([N+](=O)[O-])c1)c1nc2ccccc2[nH]1	none (no result: Ecoli rRNA inh, FGF22 binding, ERAP1 HTS inh)
COc1ccc(N(CC(=O)Nc2cccc([N+](=O)[O-])c2C)S(C)(=O)=O)cc1OC	none (no result: Cneo AK release, Ecoli rRNA inh, FGF22 binding, ERAP1 HTS inh)
O=C(NC(Cc1ccc(O)cc1)C(=O)O)c1ccco1 (stereo not given)	FGF22 binding 43 (no result: Cneo AK release)
CCCCC1(CO)C(=O)N(c2ccccc2)N(c2ccccc2)C1=O	none (no result: ERAP1 HTS inh)
O=C(CSCc1ccc(Cl)cc1Cl)Nc1ccc(O)cc1C(=O)O	none
Cc1cc(C)c[n+](-c2nc3ccccc3nc2[N-]S(=O)(=O)c2ccc(Br)s2)c1	FGF22 binding 44
Nc1nc(SCCO)[nH]c(=O)c1NC(=O)c1ccccc1F	FGF22 binding 44 (no result: Ecoli rRNA inh, PGC1a acetyl inh)
CCn1nc(C)c(CCC(=O)O)c1C	FGF22 binding 42.9 (no result: Cneo AK release, PGC1a acetyl inh)
O=[N+]([O-])c1ccc(CN2CCN(c3ccccc3)CC2)o1	none (no result: PGC1a acetyl inh)
Cc1ccc(CN2C(=O)C(C)Nc3ncnc(N4CCOCC4)c32)cc1 (stereo not given)	none
CCC(=O)/C=C1/Sc2ccc(OC)cc2N1CC	none (no result: Env fusion inh)
O=C(NNC(=O)C12CC3CC(CC(C3)C1)C2)c1ccccn1	Ecoli rRNA inh -43
O=C1NC(=O)C2(Br)Nc3ccc(Br)cc3C(=O)C2N1 (stereo not given)	FGF22 binding 1.4 (no result: Env fusion inh)
CCN(C[C@H]1N[C@@](CC)(C(=O)OC)[C@H]2C(=O)N(Cc3ccccc3)C(=O)[C@@H]12)S(=O)(=O)c1ccc(OC(F)(F)F)cc1	Env fusion inh 87 (no result: PGC1a acetyl inh)
N=C(N1CCCc2ccccc21)N1CCCc2ccccc21	none (no result: FGF22 binding)
COc1cccc(CNc2nc3cc(-c4ccc(OC)c(OC)c4)sc3c(=O)n2C)c1	Env fusion inh 59.6
COc1ccc(NC(=O)N2CCN(S(C)(=O)=O)CC2)cc1	FGF22 binding 43 (no result: Cneo AK release)
CCCCSc1n[nH]c(=S)c2nc[nH]c12	FGF22 binding 43.0 (no result: Ecoli rRNA inh)
O=C(COc1ccc(Br)cc1)NNC(=O)c1cc(S(=O)(=O)N2CCOCC2)ccc1Cl	Ecoli rRNA inh -19 (no result: PGC1a acetyl inh)
CCOc1cc(C(=O)Nc2cccc(C(C)=O)c2)ccc1OCC(=O)N1CCCCC1	FGF22 binding 43.8 (no result: Cneo AK release, PGC1a acetyl inh)
O=C(N/N=C/c1ccccc1)c1cccc2ccccc12	none (no result: Cneo AK release, PGC1a acetyl inh)
COc1ccc2c3c([nH]c2c1)[C@@H](CO)N(CC1CC1)CC31CN(C(=O)c2ccccc2F)C1	none (no result: Cneo AK release, PGC1a acetyl inh, FGF22 binding, ERAP1 HTS inh, Env fusion inh)
CCCn1c(SCc2nc3ccccc3s2)n[nH]c1=O	none (no result: Cneo AK release)
O=C(CNc1ccc2ccccc2c1)N/N=C/c1ccc(OC(=O)/C=C/c2ccco2)cc1	FGF22 binding 44 (no result: Cneo AK release, PGC1a acetyl inh)
CCN1/C(=C/c2ccc3cc(C)ccc3[n+]2CC)Sc2ccccc21	none (no result: Cneo AK release, PGC1a acetyl inh)
CCCCNC(=S)NNC(=O)c1csc2c1CCC(C)C2 (stereo not given)	none (no result: Ecoli rRNA inh, FGF22 binding, ERAP1 HTS inh)
O=C1CCN(Cc2nc(-c3ccc(Cl)cc3)no2)CCN1	FGF22 binding 43.0
Cc1cc[n+](CC(=O)c2ccc3c(c2)OCCO3)cc1	FGF22 binding 43.7
COc1cc2c(C(=O)NCCCOC(C)C)cn(CC(C)C)c(=O)c2cc1OC	none (no result: Ecoli rRNA inh, FGF22 binding, ERAP1 HTS inh)
C[C@H]1CN([C@@H](C)CO)C(=O)c2cc(NC(=O)c3ccncc3)ccc2O[C@H]1CN(C)Cc1ccc(-c2ccccc2)cc1	none (no result: Env fusion inh)
COc1ccc(S(=O)(=O)N2CCOC2CNC(=O)C(=O)NCCc2c[nH]c3ccccc23)cc1 (stereo not given)	none
CCCSCCCNC(=O)CN1C(=O)COc2ccc(S(=O)(=O)N3CCCC3)cc21	none
CN(CC(=O)Nc1ccccc1Cl)C(=O)COC(=O)c1nc(Cl)c(Cl)c(Cl)c1Cl	Ecoli rRNA inh -17.8 (no result: Env fusion inh)
COc1ccc2c(c1)OC[C@H]1[C@H]2N2C(=O)CN(CC3CCCO3)C(=O)[C@@]2(C)[C@H]1c1ccccc1 (stereo not given in full)	none (no result: ERAP1 HTS inh)
Cc1ccc(S(=O)(=O)N2CCC(C(=O)Nc3ccc(S(=O)(=O)N4CCOCC4)cc3)CC2)cc1	none (no result: PGC1a acetyl inh)
O=C(CN1CCOCC1)Nc1ccc(Cl)c(Cl)c1	none (no result: PGC1a acetyl inh, FGF22 binding, Env fusion inh)
COC(=O)[C@]1(C)N[C@H](CN(C)C(=O)Nc2ccc(Cl)cc2)[C@@H]2C(=O)N(Cc3ccccc3)C(=O)[C@@H]21	Env fusion inh 79
O=C(COc1ccc2ccccc2c1Br)N1CCOCC1	none (no result: Ecoli rRNA inh, FGF22 binding, ERAP1 HTS inh, Env fusion inh)
CC(Oc1ccc2c3c(c(=O)oc2c1)CCC3)C(=O)N[C@@H](Cc1ccccc1)C(=O)O (stereo not given in full)	PGC1a acetyl inh 75 (no result: Ecoli rRNA inh, Env fusion inh)
O=C(COc1ccc(S(=O)(=O)N2CCOCC2)cc1)Nc1ccc(Br)cc1	none
Nc1nc(NCc2ccccc2)nc(NCc2ccccc2)c1[N+](=O)[O-]	none (no result: Ecoli rRNA inh, FGF22 binding, ERAP1 HTS inh)
C[N+](C)(C)CCCNC(=O)c1ccc(/C=N/O)nc1	ERAP1 HTS inh 109 (no result: Cneo AK release, PGC1a acetyl inh)
COc1ccc(-c2cc(C(=O)NNC(=S)NC(=O)c3c(-c4ccccc4)noc3C)[nH]n2)cc1	Env fusion inh 69 (no result: Cneo AK release)
CN(CC(=O)Nc1ccc(Cl)cc1)CC(=O)Nc1cc(Cl)ccc1C#N	Ecoli rRNA inh -38 (no result: Env fusion inh)
CCn1c(-c2ccc([N+](=O)[O-])cc2)n[nH]c1=S	none (no result: Ecoli rRNA inh, FGF22 binding, ERAP1 HTS inh)
Cn1cc(S(=O)(=O)N2CCOCC2)cc1C(=O)Nc1cccc(Cl)c1	Env fusion inh 98
CCOC(=O)CCCc1ccc(/C(C)=N/NC(N)=S)cc1	Ecoli rRNA inh -44 (no result: Cneo AK release, PGC1a acetyl inh)
Cc1ccc(OCC(=O)Nc2ccc(N3CCN(S(C)(=O)=O)CC3)cc2)cc1	FGF22 binding 43 (no result: Cneo AK release, PGC1a acetyl inh)
O=C(NN1CCOCC1)c1cccc2ccccc12	none (no result: Ecoli rRNA inh, PGC1a acetyl inh, FGF22 binding, ERAP1 HTS inh)
C[C@H](CO)N1C[C@H](C)[C@H](CN(C)CC2CC2)OCCCC[C@H](C)Oc2ccc(NC(=O)Nc3cccc4ccccc34)cc2C1=O	Env fusion inh 62[16.7 µM] (no result: ERAP1 HTS inh)

Compound activity: PubChem, Broad Institute
